# Measurements collected from several papers.
# Lines come from different studies, so protocols differ.
# Target: Mitogen-activated protein kinase kinase kinase 10 (MAP3K10, Homo sapiens, UniProt Q02779)
SMILES,test,conditions,remaining binding [%]
c1cnn2ncc(-c3ccnc(N4CCC45COC5)n3)c2c1,binding,1 µM,100
CNC(=O)c1ccc(Nc2ncc(C(F)(F)F)c(NCc3nccnc3N(C)S(C)(=O)=O)n2)cc1,"cell-free assay, competition with immobilised ligand",0.1 µM,68
CN(CCCC(F)(F)F)c1nccc(-c2cnn3ncccc23)n1,binding,1 µM,0
C[C@@H](c1ccc(-n2cnc3c(N)ncnc32)cc1)N1CCc2nn(C)c(Cc3ccccc3)c2C1=O,"binding, competition with immobilised ligand",0.1 µM,82
CN(c1nccc(-c2cnn3ncccc23)n1)C1CC1,binding,1 µM,76
COc1cnc(Nc2cccc(S(N)(=O)=O)c2)nc1N1CCN(c2ccccc2)C(=O)C1,"binding, competition with immobilised ligand",1 µM,79
c1cncc(-c2cccc(Nc3nccc(NC4CCCCC4)n3)c2)c1,"binding, competition with immobilised ligand",10 µM,49
C[C@H](c1ccnc(Nc2nc3ccc(-c4cc(N(C)C)ncn4)cc3[nH]2)c1)N1CCN(C(=O)CC(F)(F)F)CC1,"cell-free assay, competition with immobilised ligand",0.1 µM,100
O=C(NCCCN1CCOCC1)c1ccc(Nc2ncc(Cl)c(-c3ccc(Cl)s3)n2)cc1,"binding, competition with immobilised ligand",1 µM,3
Cc1cnn2ncc(-c3ccnc(N(C)C)n3)c2c1,binding,1 µM,100
FC(F)(F)Oc1cccc(-c2cnc3ccc(-c4ccncc4)nn23)c1,"cell-free assay, competition with immobilised ligand",5 µM,58
O=C(NCCCN1CCOCC1)c1ccc(Nc2nccc(-c3cc4ccccc4s3)n2)cc1,"binding, competition with immobilised ligand",1 µM,37
c1ccc(N2CCN(Cc3nc4ccccc4[nH]3)CC2)nc1,"binding, competition with immobilised ligand",1 µM,93
N[C@@H]1CCN(c2nccc(-c3cnn4ncccc34)n2)C1,binding,1 µM,100
CC(=O)N1CCC(c2ccc(C(=O)NC(=N)N)cc2C(F)(F)F)CC1,"cell-free assay, competition with immobilised ligand",1 µM,95
CC1CCCN1c1nccc(-c2cnn3ncccc23)n1 (stereo not drawn),binding,1 µM,100
COc1ncc2cc3ccccc3nc2c1C#N,"cell-free assay, competition with immobilised ligand",5 µM,79
O=c1nc(-c2ccccn2)sc2ccccc12,"binding, competition with immobilised ligand",1 µM,100
O=C(Nc1c[nH]nc1C(=O)NC1CCNCC1)c1cc(F)cc(F)c1,"binding, competition with immobilised ligand",1 µM,100
Cc1c(NC(=O)c2cc(C(N)=O)nc3cc(F)ccc23)c(C(F)(F)F)nn1Cc1ccc(C#N)cc1,"cell-free assay, competition with immobilised ligand",1 µM,92
O=C(c1ccc(Nc2ncc(Cl)c(-c3ccc(Cl)s3)n2)cc1)N1CCC(N2CCCC2)CC1,"binding, competition with immobilised ligand",1 µM,0
